≈ marks a conversion by molar mass, not a printed value.
Assays:
Ramos = assay: Growth inhibition of human Ramos cells after 2 days by MTT assay; type: functional, cell-based; settings: 48 h
HT-29 [1] = assay: Growth inhibition of human HT-29 cells after 2 days by MTT assay; type: functional, cell-based; settings: HT-29, 48 h
[2] = system: Human immunodeficiency virus 1; assay: Antiviral activity against HIV-1 NL4.3 infected in human TZM-b1 cells pretreated for 1 hr followed by viral infection measured after 2 days by CPRG assay; type: functional, cell-based; settings: Human immunodeficiency virus 1, NL4.3, TZM-b1
[3] = Cytotoxicity against human TZM-b1 cells by XTT assay; type: cell-based; settings: read-out: LD50 (the source's name)
[4] = Selectivity index, ratio of IC50 for HEK293 cells to IC50 for human Ramos cells; type: functional
[5] = Selectivity index, ratio of IC50 for HEK293 cells to IC50 for human HT-29 cells; type: functional
HEK293 = assay: Growth inhibition of HEK293 cells after 2 days by MTT assay; type: cell-based; settings: Homo sapiens, HEK293, 48 h
HT-29 [6] = assay: Down regulation of c-Myc expression in human HT-29 cells assessed as c-Myc expression level at 20 uM after 48 hrs by RT-qPCR analysis relative to control; type: functional
Outline: (§1)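 HT-29 cells were incubated 48 h with compound, with DMSO as the vehicle control and resveratrol as the positive control. Total RNA was extracted, reverse-transcribed to cDNA, and hTERT or c-Myc quantified by RT-qPCR. Expression was normalized to β-actin and given as % of the DMSO control (100%). At least three measurements per case; mean ± SEM; one-sample t-test.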

[7] = Selectivity index, ratio of IC50 for BAEC cells to IC50 for human Ramos cells; type: functional
HT-29 [8] = assay: Down regulation of hTERT expression in human HT-29 cells assessed as hTERT expression level at 20 uM after 48 hrs by RT-qPCR analysis relative to control; type: functional; outline: as §1
[9] = Selectivity index, ratio of IC50 for BAEC cells to IC50 for human HT-29 cells; type: functional
[10] = Growth inhibition of BAEC after 2 days by MTT assay; type: cell-based; settings: Bos taurus, 48 h
MCF7 = assay: Growth inhibition of human MCF7 cells after 2 days by MTT assay; type: functional, cell-based; settings: MCF7, 48 h
[11] = Selectivity index, ratio of IC50 for HEK293 cells to IC50 for human MCF7 cells; type: functional
[12] = Selectivity index, ratio of IC50 for BAEC cells to IC50 for human MCF7 cells; type: functional
HT-29 [13] = assay: Down regulation of hTERT expression in human HT-29 cells assessed as hTERT expression level at 1 uM after 48 hrs by RT-qPCR analysis relative to control; type: functional; outline: as §1
HT-29 [14] = assay: Down regulation of c-Myc expression in human HT-29 cells assessed as c-Myc expression level at 1 uM after 48 hrs by RT-qPCR analysis relative to control; type: functional; outline: as §1
[15] = Aqueous solubility of the compound in water at 1 mg after 24 to 36 hrs by LC-MS/MS analysis; type: physicochemical
[16] = Apparent permeability of the compound in phosphate buffer at pH 7.4 by PAMPA; type: physicochemical
[17] = Metabolic stability in human liver microsomes at 50 uM measured after 60 mins in presence of NADPH generating system by LC-UV-MS method; type: ADME, microsome; settings: read-out: Stability
HT-29 [18] = assay: Down regulation of hTERT expression in human HT-29 cells assessed as hTERT expression level at 5 uM after 48 hrs by RT-qPCR analysis relative to control; type: functional; outline: as §1
HT-29 [19] = assay: Down regulation of c-Myc expression in human HT-29 cells assessed as c-Myc expression level at 5 uM after 48 hrs by RT-qPCR analysis relative to control; type: functional; outline: as §1

Structure (SMILES) | IC50 (Ramos) [µM] | IC50 (HT-29 [1]) [µM] | IC50 [2] [µM] | CC50 [3] [µM] | Ratio IC50 [4] | Ratio IC50 [5] | IC50 (HEK293) [µM] | Ratio IC50 [7] | Ratio IC50 [9] | IC50 [10] [µM] | IC50 (MCF7) [µM] | Ratio IC50 [11] | Ratio IC50 [12] | Activity (HT-29 [13]) [%] | Activity (HT-29 [14]) [%] | Papp [16] [×10⁻⁶ cm/s] | also measured
CCc1ccc(CCNC2=NC(=O)/C(=C/c3ccc(-c4ccc(C(=O)O)c(O)c4)o3)S2)cc1 | 37 | 26 | 1 | > 50 | 0.09 | 0.13 | 3.4 | 0.54 | 0.77 | 20 | 4.5 | 0.76 | 4.44 |  |  |  | Activity (HT-29 [6]): 67%; Activity (HT-29 [8]): 56%
O=C1/C(=C/c2ccc(-c3cc(C(F)(F)F)ccc3Cl)o2)SC(=S)N1Cc1ccc(F)cc1 | 4.1 | 4.6 | 17.3 | > 50 | 0.59 | 0.52 | 2.4 | 0.53 | 0.48 | 2.2 | 1.2 | 2 | 1.83 | 37 | 69 |  | 
O=C(O)c1ccc(-c2ccc(/C=C3\SC(=S)N(CCc4ccc(Cl)c(Cl)c4)C3=O)o2)cc1O | > 100 | > 100 | 4.8 | > 50 | <0.29 | <0.29 | 29 | <0.86 | <0.86 | 86 | > 100 | <0.29 | <0.86 |  |  |  | 
O=C1N=C(N2CCOCC2)S/C1=C\c1ccc(-c2ccc(C(=O)O)c(O)c2)o1 | 3.14 | 2.3 | 13.4 | > 50 | 16.9 | 23.04 | 53 | 24.2 | 33.04 | 76 | 21 | 2.52 | 3.62 | 51 | 60 | 1.28 | solubility [15]: 9.7 µM (≈ 3.88 µg/mL); remaining at 1 h, 50 µM [17]: 98.7%
O=C1N=C(Nc2ccc(F)c(Cl)c2)S/C1=C\c1ccc(-c2ccc(C(=O)O)c(O)c2)o1 | 3.1 | 1.1 | 1 | > 50 | 3.9 | 10.91 | 12 | 8 | 22.72 | 25 | 13 | 0.92 | 1.92 | 53 | 60 | 1.58 | solubility [15]: 11.8 µM (≈ 5.41 µg/mL); remaining at 1 h, 50 µM [17]: 99.1%
O=C1/C(=C/c2ccc(-c3cc(C(F)(F)F)ccc3Cl)o2)SC(=S)N1Cc1ccc(Cl)cc1 | 3.8 | 8.3 | 6.9 | > 50 | 1.1 | 0.51 | 4.2 | 0.63 | 0.29 | 2.4 | 1.13 | 3.72 | 2.12 |  |  |  | Activity (HT-29 [18]): 53%; Activity (HT-29 [19]): 100%
O=C1N=C(NCCc2ccc(Cl)c(Cl)c2)S/C1=C\c1ccc(-c2ccc(C(=O)O)c(O)c2)o1 | > 100 | > 100 | 1.8 | > 50 |  |  | > 100 |  |  | > 100 | > 100 |  |  |  |  |  | 
Cn1c(=O)c2c(ncn2C)n(C)c1=O [CAFFEINE] |  |  |  |  |  |  |  |  |  |  |  |  |  |  |  | < 0.1 | 
CC(C)NCC(O)COc1cccc2ccccc12 (stereo not drawn) [PROPRANOLOL] |  |  |  |  |  |  |  |  |  |  |  |  |  |  |  | 9.68 | 
Cc1nnc(C(=O)NC(C)(C)c2nc(C(=O)NCc3ccc(F)cc3)c(O)c(=O)n2C)o1 [RALTEGRAVIR] |  |  | 0.021 | > 50 |  |  |  |  |  |  |  |  |  |  |  |  | 
Oc1ccc(/C=C/c2cc(O)cc(O)c2)cc1 [RESVERATROL] | 37 | 137 |  |  |  |  | 17 |  |  | 57 | 34 |  |  | 28 | 47 |  | 
C[C@]12CC[C@H]3[C@@H](CCC4=CC(=O)CC[C@@]43C)[C@@H]1CC[C@@H]2O [TESTOSTERONE] |  |  |  |  |  |  |  |  |  |  |  |  |  |  |  |  | remaining at 1 h, 50 µM [17]: 76.2%

From ChEMBL document CHEMBL4017470, “One drug for two targets: Biological evaluation of antiretroviral agents endowed with antiproliferative activity” (Bioorg Med Chem Lett, 2017)
